Drawing on ChEMBL document CHEMBL1165962, “Rearranged diterpenoids from the biotransformation of ent-trachyloban-18-oic acid by Rhizopus arrhizus” (J Nat Prod, 2010), this text covers IC50 and inhibition for eight compounds.

The source made the active and inactive calls. The calls are words filed in the database; no cut-off is given here.

The test system of assay [1] is HCT-116. Briefly: Cytotoxicity against human HCT116 cells. The format is functional, cell-based. The essentials:
(§1)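 Growth inhibition measured by a previously published method in KB (oral epidermoid carcinoma) and HCT-116 (human colon carcinoma) cells. Taxotere served as the reference compound. IC50 was reported.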

Another assay concerns the target Bcl-2-like protein 1 (Homo sapiens, UniProt Q07817). Nature of the assay: Displacement of fluorescently-tagged BH3 peptide from Bcl-XL by fluorimetric assay. Summed up:
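Fluorescence-polarization competition assay in which test compound displaces a fluorescent-tagged Bak BH3-domain peptide from Bcl-xL. Unlabeled Bak(BH3) peptide served as the positive control. Output was percent inhibition of labeled-peptide binding, or IC50 as the concentration giving 50% inhibition.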

Assay [2] concerns HCT-116. Nature of the assay: Cytotoxicity against human HCT116 cells at 10 ug/mL. The format is functional, cell-based. Summed up: (§2)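 Single-concentration screen at 10 µg/mL in KB (oral epidermoid carcinoma) and HCT-116 (human colon carcinoma) cells, run by a previously published cytotoxicity method. Taxotere served as the reference.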
For assay [3], the system named is KB. Nature of the assay: Cytotoxicity against human KB cells at 10 ug/mL. Type of assay: functional, cell-based. Summed up: as §2
Assay [4] relates to KB. Nature of the assay: Cytotoxicity against human KB cells. Type of assay: functional, cell-based. The essentials: as §1

Bcl-2-like protein 1, sequence (Q07817 whole entry): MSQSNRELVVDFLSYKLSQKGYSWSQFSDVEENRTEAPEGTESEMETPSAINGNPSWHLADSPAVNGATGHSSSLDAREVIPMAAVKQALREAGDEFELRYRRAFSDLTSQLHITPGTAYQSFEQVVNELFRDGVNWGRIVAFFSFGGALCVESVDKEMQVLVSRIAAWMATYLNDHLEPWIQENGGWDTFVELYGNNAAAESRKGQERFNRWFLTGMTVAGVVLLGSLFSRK

Take `CO[C@@]1(C)C[C@]23CC[C@@H]4[C@](C)([C@H](O)CC[C@@]4(C)C(=O)O)[C@H]2C=C[C@@H]1C3`: the IC50 – broadly, the concentration that inhibits the measured activity by half – in the assay with HCT-116 [1] was greater than 28.7 µM; on Bcl-2-like protein 1, “Not Active”; in the assay with KB [4] it was greater than 28.7 µM. Also, the inhibition result in the assay on HCT-116 [2] and in the assay with KB [3] was “inactive” in each case.
Take `C[C@]12C[C@]34CC[C@@H]5[C@](C)([C@H](O)CC[C@@]5(C)C(=O)O)[C@@H]3C[C@H]1[C@H]2C4`: the figures for the half-inhibitory concentration (IC50) in the assay with HCT-116 [1], on Bcl-2-like protein 1 and in the assay with KB [4] were greater than 31.4 µM, “Not Active” and greater than 31.4 µM, respectively. For the same compound, the inhibition entry in the assay on HCT-116 [2] and in the assay with KB [3] was “inactive” in each case.
Take `C[C@]12CCC[C@@](C)(C(=O)O)[C@@H]1CC[C@]13C[C@@H](C=C[C@@H]12)[C@@](C)(O)C3`: the IC50 in the assay on HCT-116 [1] was greater than 31.4 µM; at Bcl-2-like protein 1 (read-out: IC50), 380 µM; with KB [4], greater than 31.4 µM. Further, the inhibition entry in the assay on HCT-116 [2] and in the assay with KB [3] was “inactive” in each case.
In the case of `CC(=O)O[C@@]12CO[C@@H]1C[C@H](O)[C@@]1(C)C(=O)[C@H](O)C3=C(C)[C@@H](OC(=O)[C@H](O)[C@@H](NC(=O)OC(C)(C)C)c4ccccc4)C[C@@](O)([C@@H](OC(=O)c4ccccc4)[C@H]21)C3(C)C` [DOCETAXEL], the IC50 in the assay on HCT-116 [1] was determined as 0.0012 µM; in the assay on KB [4], 0.00015 µM.
As for `C[C@]12CCC[C@@](C)(C(=O)O)[C@@H]1CC[C@]13C[C@@H]4[C@H](C[C@H]12)[C@]4(CO)C3`, the figures for the IC50 in the assay with HCT-116 [1], at Bcl-2-like protein 1 (read-out: IC50) and in the assay with KB [4] were greater than 31.4 µM, 220 µM and greater than 31.4 µM, respectively. Also, the inhibition entry in the assay on HCT-116 [2] and in the assay with KB [3] was “inactive” throughout.
Consider `CC1=C[C@]23CC[C@@H]4[C@](C)([C@H](O)CC[C@@]4(C)C(=O)O)[C@H]2[C@H]2[C@H](C3)[C@@H]12`, for which the IC50 in the assay on HCT-116 [1] is greater than 31.6 µM; on Bcl-2-like protein 1, “Not Active”; in the assay with KB [4] it was greater than 31.6 µM. The inhibition result in the assay on HCT-116 [2] and in the assay with KB [3] was “inactive” throughout.
On to `C[C@]12[C@H](O)CC[C@@](C)(C(=O)O)[C@@H]1CC[C@]13C[C@@H](C=C[C@@H]12)[C@@](C)(O)C3`, for which the half-inhibitory concentration (IC50) with HCT-116 [1] is greater than 29.9 µM; at Bcl-2-like protein 1 it was “Not Active”; in the assay on KB [4], greater than 29.9 µM. Further, the inhibition result with HCT-116 [2] and with KB [3] was “inactive” each time.
As to `C[C@]12CCC[C@@](C)(C(=O)O)[C@@H]1CC[C@]13C[C@@H]4[C@H](C[C@H]12)[C@]4(C)C3`, the IC50 on Bcl-2-like protein 1 (read-out: IC50) amounted to 400 µM.
